Assay results reported in ChEMBL document CHEMBL1125523, “Novel indolodioxanes with antihypertensive effects: potent ligands for the 5-HT1A receptor” (J Med Chem, 1992).

What was measured:
[1] = target: T1, 5-hydroxytryptamine receptor 1A (Homo sapiens, UniProt P08908); test: Displacement of [3H]8-OH-DPAT from 5-hydroxytryptamine 1A receptor expressed in CHO cell membranes
T1 sequence (P08908 whole entry): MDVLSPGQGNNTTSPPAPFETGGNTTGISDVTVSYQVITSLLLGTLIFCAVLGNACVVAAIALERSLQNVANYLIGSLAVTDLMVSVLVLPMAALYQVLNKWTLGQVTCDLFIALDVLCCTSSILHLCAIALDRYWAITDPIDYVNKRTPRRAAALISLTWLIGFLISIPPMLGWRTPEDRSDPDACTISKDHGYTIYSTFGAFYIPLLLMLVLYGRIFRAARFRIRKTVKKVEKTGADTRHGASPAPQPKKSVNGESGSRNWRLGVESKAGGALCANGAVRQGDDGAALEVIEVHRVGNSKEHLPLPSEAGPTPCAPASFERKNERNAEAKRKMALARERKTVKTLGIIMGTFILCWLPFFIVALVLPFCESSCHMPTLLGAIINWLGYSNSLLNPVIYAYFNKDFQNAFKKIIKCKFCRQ
In short: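 [3H]8-OH-DPAT (164.5 Ci/mmol, 1 nM) competition on CHO membranes expressing a cloned mammalian 5-HT1A receptor. Ten drug concentrations in duplicate. IC50 from a nonlinear single-site fit, converted to Ki with Cheng–Prusoff. Ki in nM ± SEM.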

[2] = target: Serotonin 2 (5-HT2) receptor (Homo sapiens, UniProt P41595+P28223+P28335); test: Binding affinity towards 5-hydroxytryptamine 2 receptor expressed in CHO cell membranes using [3H]ketanserin (60 Ci/mmol, 1 nM)
In short: (§1)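 Competition binding on membranes from CHO cells expressing a cloned mammalian 5-HT2 receptor, with [3H]ketanserin (60 Ci/mmol, 1 nM). Ten drug concentrations run in duplicate. IC50 from a nonlinear single-site fit, converted to Ki by Cheng–Prusoff. Ki reported in nM ± SEM.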

[3] = target: T2, Adrenergic receptor alpha-1 (Rattus norvegicus, UniProt P15823+P23944+P43140); test: Binding affinity towards Alpha-1 adrenergic receptor from rat whole brain using [3H]prazosin (18.1 Ci/mmol,0.9nanoM)as radioligand
T2 sequence (P15823 whole entry): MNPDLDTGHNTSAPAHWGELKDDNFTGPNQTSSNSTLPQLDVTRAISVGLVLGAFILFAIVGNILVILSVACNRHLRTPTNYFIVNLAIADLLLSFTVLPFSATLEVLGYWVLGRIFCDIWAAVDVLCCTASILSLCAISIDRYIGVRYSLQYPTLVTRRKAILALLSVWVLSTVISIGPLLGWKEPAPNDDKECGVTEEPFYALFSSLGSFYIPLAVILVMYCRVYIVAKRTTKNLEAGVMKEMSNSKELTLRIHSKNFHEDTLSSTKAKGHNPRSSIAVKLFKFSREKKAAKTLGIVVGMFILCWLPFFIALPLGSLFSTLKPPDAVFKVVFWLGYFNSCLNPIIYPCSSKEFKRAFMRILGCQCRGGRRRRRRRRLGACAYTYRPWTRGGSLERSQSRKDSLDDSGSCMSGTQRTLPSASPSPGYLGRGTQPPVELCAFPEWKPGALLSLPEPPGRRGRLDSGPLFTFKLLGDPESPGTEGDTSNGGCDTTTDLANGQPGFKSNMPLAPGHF
T2 sequence (P23944 whole entry): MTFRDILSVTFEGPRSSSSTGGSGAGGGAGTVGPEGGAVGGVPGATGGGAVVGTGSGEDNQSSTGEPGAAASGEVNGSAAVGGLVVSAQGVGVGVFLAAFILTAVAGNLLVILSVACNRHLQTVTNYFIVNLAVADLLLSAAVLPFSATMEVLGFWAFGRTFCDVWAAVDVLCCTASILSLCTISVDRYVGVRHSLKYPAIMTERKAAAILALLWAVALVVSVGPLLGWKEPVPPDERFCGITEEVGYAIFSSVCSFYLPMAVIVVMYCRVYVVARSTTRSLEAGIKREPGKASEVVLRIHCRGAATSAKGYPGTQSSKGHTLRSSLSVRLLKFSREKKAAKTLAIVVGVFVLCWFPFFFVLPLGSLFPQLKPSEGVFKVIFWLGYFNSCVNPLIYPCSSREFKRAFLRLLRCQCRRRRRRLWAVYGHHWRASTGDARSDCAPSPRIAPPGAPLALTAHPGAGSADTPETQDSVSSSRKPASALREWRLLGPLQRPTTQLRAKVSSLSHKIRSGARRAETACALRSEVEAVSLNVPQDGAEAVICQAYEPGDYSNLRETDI
T2 sequence (P43140 whole entry): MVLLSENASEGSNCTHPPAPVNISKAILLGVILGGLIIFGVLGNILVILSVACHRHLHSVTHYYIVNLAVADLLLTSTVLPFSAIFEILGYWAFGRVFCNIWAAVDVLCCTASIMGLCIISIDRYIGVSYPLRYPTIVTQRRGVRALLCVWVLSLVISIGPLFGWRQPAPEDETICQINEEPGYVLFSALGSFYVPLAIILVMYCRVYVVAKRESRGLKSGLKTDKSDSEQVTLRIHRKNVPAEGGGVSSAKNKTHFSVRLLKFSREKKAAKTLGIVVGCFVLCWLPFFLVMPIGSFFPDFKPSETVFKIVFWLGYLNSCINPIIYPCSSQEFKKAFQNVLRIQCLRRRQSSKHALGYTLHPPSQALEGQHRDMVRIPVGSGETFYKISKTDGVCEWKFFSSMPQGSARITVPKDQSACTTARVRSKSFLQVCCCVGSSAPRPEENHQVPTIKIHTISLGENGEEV
In short: (§2)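 Rat whole-brain membranes displaced by test drug from [3H]prazosin (18.1 Ci/mmol, 0.9 nM). Ten concentrations in duplicate. IC50 by nonlinear single-site fit, then Ki via Cheng–Prusoff. Ki given in nM ± SEM.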

D(2) dopamine receptor [4] = target: T3, D(2) dopamine receptor (Homo sapiens, UniProt P14416); test: Binding affinity towards Dopamine receptor D2 from mammalian clones expressed in CHO cell membranes using 2 (86.1 Ci/mmol,1.7nanoM)as radioligand
T3 sequence (P14416 whole entry): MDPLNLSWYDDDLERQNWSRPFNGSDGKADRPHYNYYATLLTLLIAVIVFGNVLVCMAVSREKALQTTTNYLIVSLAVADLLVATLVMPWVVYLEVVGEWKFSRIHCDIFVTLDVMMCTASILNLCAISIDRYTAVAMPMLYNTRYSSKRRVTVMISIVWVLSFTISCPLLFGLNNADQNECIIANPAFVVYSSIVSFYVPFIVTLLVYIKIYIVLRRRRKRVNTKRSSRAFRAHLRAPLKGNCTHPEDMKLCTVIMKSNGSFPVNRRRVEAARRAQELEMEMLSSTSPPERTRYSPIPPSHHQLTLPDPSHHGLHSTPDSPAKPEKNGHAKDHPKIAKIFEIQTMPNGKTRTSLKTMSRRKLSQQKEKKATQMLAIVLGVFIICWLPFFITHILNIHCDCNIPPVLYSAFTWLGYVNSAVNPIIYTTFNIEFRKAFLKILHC
In short: (§3)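 Cloned mammalian D2 receptor in CHO cell membranes, radioligand [3H]U-86170 (86.1 Ci/mmol, 1.7 nM). Competition over ten drug concentrations in duplicate. IC50 from a single-site nonlinear fit, with Ki by Cheng–Prusoff. Values in nM ± SEM.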

Mus musculus [5] = test: Result of hypothermia assay carried in Charles river CF-1 male mice at a dose of 0.01 mg/kg (s.c. administration); format: functional
In short: (§4)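 Male CF-1 mice (18–22 g), four per dose, individually caged. Rectal temperature (°F) taken before and 20 min after a 0.1 mL sc injection. A fall of 2 °F or more counted as a positive hypothermic response. Doses started at 30 mg/kg and were lowered by half-log steps.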

Mus musculus [6] = test: Result of hypothermia assay carried in Charles river CF-1 male mice at a dose of 17.3 mg/kg (s.c. administration); format: functional; in short: as §4
D(2) dopamine receptor [7] = target: T3, D(2) dopamine receptor; test: Compound was evaluated for the binding affinity towards Dopamine receptor D2 from mammalian clones expressed in CHO cell membranes using 2 (86.1 Ci/mmol,1.7nanoM)as radioligand; in short: as §3
Mus musculus [8] = test: Result of hypothermia assay carried in Charles river CF-1 male mice at a dose of 1.3 mg/kg (s.c. administration); format: functional
In short: (§5)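 CF-1 male mice (18–22 g), four per dose, caged individually. Rectal temperature (°F) taken before dosing and 20 min after. A drop of 2 °F or more counted as positive. Doses started at 30 mg/kg and fell by half-log steps until 0/4 mice responded. Route: sc, 0.1 mL; po, 0.2 mL by oral syringe. ED50 by Spearman-Kärber.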

Mus musculus [9] = test: Result of hypothermia assay carried in Charles river CF-1 male mice at a dose of 1.7 mg/kg (oral administration); format: functional; in short: as §5
[10] = Compound was evaluated for the binding affinity towards 5-hydroxytryptamine 2 receptor from mammalian clones expressed in CHO cell membranes using [3H]-ketanserin as radioligand; in short: as §1
[11] = target: T2, Adrenergic receptor alpha-1; test: Compound was evaluated for the binding affinity towards Alpha-1 adrenergic receptor from rat whole brain using [3H]prazosin as radioligand; in short: as §2
D(2) dopamine receptor [12] = target: T3, D(2) dopamine receptor; test: Compound was evaluated for the binding affinity towards Dopamine receptor D2 from mammalian clones expressed in CHO cell membranes using [3H]U-86170 as radioligand; in short: as §3
Mus musculus [13] = test: Result of hypothermia assay carried in Charles river CF-1 male mice at a dose of 30 mg/kg (s.c. administration); format: functional; in short: as §4

SMILES | Ki [1] | Ki [2] | Ki [3] | Ki (D(2) dopamine receptor [4]) | also measured
COC(=O)c1cc2c3c(ccc2[nH]1)OCC(CN1CCC(Nc2ccccc2)(C(N)=O)CC1)O3 (stereo unspecified) | 22 nM | 171 nM | 19.8 nM | > 388 nM | –
N#Cc1cc2c3c(ccc2[nH]1)OCC(CN1CCC2(CC1)C(=O)NCN2c1ccccc1)O3 (stereo unspecified) | 0.5 nM | 281 nM | 6 nM | 1.5 nM | Temperature decrease (Mus musculus [5]): 13 degrees F
CCCCOC(=O)c1cc2c3c(ccc2[nH]1)OCC(CN1CCC2(CC1)C(=O)NCN2c1ccccc1)O3 (stereo unspecified) | 3 nM | 92.6 nM | 39.6 nM | 5.7 nM | –
O=C(NCCCc1ccccc1)c1cc2c3c(ccc2[nH]1)OCC(CNCCCc1ccccc1)O3 (stereo unspecified) | 1.6 nM | 27.6 nM | 11.4 nM | 41 nM | –
O=C(O)c1cc2c3c(ccc2[nH]1)OCC(CN1CCC2(CC1)C(=O)NCN2c1ccccc1)O3 (stereo unspecified) | 17.8 nM | > 1722 nM | > 862 nM | 58 nM | Temperature decrease (Mus musculus [6]): 3.6 degrees F
O=C1NCN(c2ccccc2)C12CCN(CC1COc3ccc4[nH]ccc4c3O1)CC2 (stereo unspecified) | 0.4 nM | – | – | – | Ki (D(2) dopamine receptor [7]): 0.2 nM
O=C(OCc1ccccc1)c1cc2c3c(ccc2[nH]1)OCC(CN1CCC2(CC1)C(=O)NCN2c1ccccc1)O3 (stereo unspecified) | 1 nM | 143 nM | 30.4 nM | 5.8 nM | Temperature decrease (Mus musculus [6]): 5.6 degrees F
COC(=O)c1cc2c3c(ccc2[nH]1)OCC(CNCCCc1ccccc1)O3 (stereo unspecified) | 0.2 nM | 38.7 nM | 0.6 nM | 15.9 nM | Temperature decrease (Mus musculus [8]): 13.6 degrees F; Temperature decrease (Mus musculus [9]): 8.8 degrees F
CCOC(=O)C1CCN(CC2COc3ccc4[nH]c(C(=O)OC)cc4c3O2)CC1 (stereo unspecified) | 1.2 nM | 170 nM | 12.3 nM | 255 nM | –
COC(=O)c1cc2c3c(ccc2[nH]1)OCC(CN1CCC2(CC1)C(=O)NCN2c1ccccc1)O3 (stereo unspecified) | 0.9 nM | – | – | – | Ki [10]: 640 nM; Ki [11]: 11.4 nM; Ki (D(2) dopamine receptor [12]): 3.1 nM; Temperature decrease (Mus musculus [13]): 3.2 degrees F
NC(=O)c1cc2c3c(ccc2[nH]1)OCC(CN1CCC2(CC1)C(=O)NCN2c1ccccc1)O3 (stereo unspecified) | 0.3 nM | > 1722 nM | 29.4 nM | 1.8 nM | –
O=C1NCN(c2ccccc2)C12CCN(CC1COc3ccc4[nH]c(CO)cc4c3O1)CC2 (stereo unspecified) | 0.6 nM | > 1722 nM | 8.8 nM | 2 nM | –
COC(=O)c1cc2c3c(ccc2[nH]1)OCC(CN1CCC(n2c(O)nc4ccccc42)CC1)O3 (stereo unspecified) | 0.6 nM | 31.6 nM | 1.8 nM | 6.7 nM | –
